Series [1] deals with T1, ATP-dependent translocase ABCB1 (Homo sapiens, UniProt P08183). The series can be described thus: Modulation of p-gp (unknown origin) transfected in human MDA435/LCC6MDR cells assessed as potentiation of paclitaxel-induced cytotoxicity at 1 uM after 5 days by MTS assay relative to untreated control. Type of series: cell-based. To be noted: 120 h. Summed up: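 6000 LCC6MDR or LCC6 cells per well co-incubated with paclitaxel with or without 1 μM modulator for 5 days at 37 °C. […] RF = IC50 without modulator divided by IC50 with modulator. N = 2–3 experiments; mean ± SEM.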
T1 sequence (P08183 whole entry): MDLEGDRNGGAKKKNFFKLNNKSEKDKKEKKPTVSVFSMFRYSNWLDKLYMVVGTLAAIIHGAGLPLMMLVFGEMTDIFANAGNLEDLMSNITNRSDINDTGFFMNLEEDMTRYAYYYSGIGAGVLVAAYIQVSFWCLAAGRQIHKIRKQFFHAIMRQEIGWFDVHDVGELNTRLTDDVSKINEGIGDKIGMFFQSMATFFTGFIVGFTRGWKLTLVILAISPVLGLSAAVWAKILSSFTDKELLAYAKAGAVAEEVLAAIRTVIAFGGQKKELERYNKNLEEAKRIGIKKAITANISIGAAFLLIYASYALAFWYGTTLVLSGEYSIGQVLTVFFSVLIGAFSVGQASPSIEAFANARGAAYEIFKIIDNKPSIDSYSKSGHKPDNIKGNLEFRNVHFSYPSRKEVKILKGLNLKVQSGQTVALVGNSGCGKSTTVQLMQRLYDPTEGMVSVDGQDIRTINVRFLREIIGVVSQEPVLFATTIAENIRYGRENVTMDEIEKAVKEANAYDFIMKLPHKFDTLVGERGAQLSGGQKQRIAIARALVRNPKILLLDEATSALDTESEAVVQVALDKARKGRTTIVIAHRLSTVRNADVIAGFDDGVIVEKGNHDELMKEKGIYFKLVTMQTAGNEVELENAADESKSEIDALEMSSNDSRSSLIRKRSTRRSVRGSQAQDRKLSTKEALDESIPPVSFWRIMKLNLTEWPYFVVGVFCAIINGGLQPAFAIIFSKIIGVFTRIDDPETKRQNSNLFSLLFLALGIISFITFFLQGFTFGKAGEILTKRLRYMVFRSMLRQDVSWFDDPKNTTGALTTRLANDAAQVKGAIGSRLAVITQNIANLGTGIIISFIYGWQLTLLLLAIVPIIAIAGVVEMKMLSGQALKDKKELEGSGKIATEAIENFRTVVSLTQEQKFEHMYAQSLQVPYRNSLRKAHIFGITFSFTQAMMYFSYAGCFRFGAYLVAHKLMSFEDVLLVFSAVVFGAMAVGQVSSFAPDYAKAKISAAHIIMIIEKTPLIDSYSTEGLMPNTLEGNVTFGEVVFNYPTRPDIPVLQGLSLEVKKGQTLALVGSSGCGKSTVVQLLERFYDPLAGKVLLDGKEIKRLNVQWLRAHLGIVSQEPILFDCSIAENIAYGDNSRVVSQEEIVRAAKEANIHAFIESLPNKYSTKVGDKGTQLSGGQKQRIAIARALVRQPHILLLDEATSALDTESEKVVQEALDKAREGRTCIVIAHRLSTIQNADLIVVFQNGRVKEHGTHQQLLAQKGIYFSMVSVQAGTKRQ
(In general: Tetrazolium assays rely on reduction of a dye to a coloured formazan, in cell work by metabolically active cells.)

Series [2] is filed under the species Homo sapiens. The experiment in a line: Ratio of verapamil EC50 to compound EC50 for modulation of p-gp (unknown origin) transfected in human MDA435/LCC6MDR cells assessed as reversal of paclitaxel resistance. The class given is cell-based.
Series [3] deals with Multidrug resistance-associated protein 1 (Homo sapiens, UniProt P33527). The experiment in a line: Modulation of MRP1 (unknown origin) transfected in human 2008/MRP1 cells assessed as potentiation of doxorubicin-induced cytotoxicity at 1 uM after 5 days by MTS assay relative to untreated control. To be noted: 2008/mrp1, 120 h. The class given is cell-based.
Multidrug resistance-associated protein 1, sequence (P33527 whole entry): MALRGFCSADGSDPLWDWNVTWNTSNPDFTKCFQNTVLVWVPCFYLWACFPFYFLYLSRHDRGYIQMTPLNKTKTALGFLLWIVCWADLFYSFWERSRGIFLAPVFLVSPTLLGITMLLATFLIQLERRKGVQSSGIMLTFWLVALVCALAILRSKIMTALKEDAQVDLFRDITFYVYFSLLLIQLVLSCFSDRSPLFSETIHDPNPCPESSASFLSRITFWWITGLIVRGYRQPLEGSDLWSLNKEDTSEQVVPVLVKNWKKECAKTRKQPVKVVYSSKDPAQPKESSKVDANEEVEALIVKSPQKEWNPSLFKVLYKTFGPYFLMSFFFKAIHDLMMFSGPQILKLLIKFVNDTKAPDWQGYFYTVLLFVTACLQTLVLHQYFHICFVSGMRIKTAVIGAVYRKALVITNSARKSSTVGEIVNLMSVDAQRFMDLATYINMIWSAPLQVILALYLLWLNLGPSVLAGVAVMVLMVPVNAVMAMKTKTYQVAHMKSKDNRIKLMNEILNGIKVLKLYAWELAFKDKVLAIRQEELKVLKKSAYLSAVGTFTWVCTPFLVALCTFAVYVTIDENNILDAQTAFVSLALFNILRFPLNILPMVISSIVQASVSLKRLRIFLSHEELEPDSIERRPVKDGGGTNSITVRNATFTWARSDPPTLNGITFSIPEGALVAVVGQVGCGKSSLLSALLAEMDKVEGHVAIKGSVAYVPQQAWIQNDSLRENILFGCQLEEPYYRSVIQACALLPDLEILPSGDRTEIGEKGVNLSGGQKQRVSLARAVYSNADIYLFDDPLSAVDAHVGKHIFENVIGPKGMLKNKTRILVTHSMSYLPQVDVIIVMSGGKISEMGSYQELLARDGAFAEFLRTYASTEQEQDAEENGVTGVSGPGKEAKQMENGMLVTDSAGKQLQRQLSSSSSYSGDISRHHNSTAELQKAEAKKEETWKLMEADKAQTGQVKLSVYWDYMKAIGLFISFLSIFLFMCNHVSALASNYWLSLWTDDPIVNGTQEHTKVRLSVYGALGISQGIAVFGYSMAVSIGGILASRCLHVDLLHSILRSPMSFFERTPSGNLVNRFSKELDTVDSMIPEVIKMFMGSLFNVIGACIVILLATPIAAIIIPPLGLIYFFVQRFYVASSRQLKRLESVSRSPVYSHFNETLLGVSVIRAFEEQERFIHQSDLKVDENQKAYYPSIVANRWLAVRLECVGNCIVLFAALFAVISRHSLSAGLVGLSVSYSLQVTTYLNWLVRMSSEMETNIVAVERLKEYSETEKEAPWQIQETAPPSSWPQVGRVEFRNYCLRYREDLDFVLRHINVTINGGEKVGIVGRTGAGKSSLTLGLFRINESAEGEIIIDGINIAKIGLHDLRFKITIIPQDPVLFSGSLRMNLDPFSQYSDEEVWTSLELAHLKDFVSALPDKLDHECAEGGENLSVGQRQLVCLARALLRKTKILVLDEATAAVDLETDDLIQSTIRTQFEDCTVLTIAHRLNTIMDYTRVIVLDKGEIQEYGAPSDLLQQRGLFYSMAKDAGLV
A short description of series [4]: Cytotoxicity against human MDA435/LCC6 cells assessed as growth inhibition after 3 days by MTS assay. The class given is functional, cell-based. To be noted: MDA-435/LCC6, 72 h. The essentials:
(§1)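 10 000 cells per well exposed to a concentration series of analogue for 3 days at 37 °C. Growth read by MTS proliferation assay and IC50 determined. Cells were cultured in DMEM with 10% heat-inactivated FBS and penicillin/streptomycin at 37 °C under 5% CO2.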

For another series, the system named is P-gp (unknown origin). The series can be described thus: Therapeutic index, ratio of IC50 for mouse L929 cells to EC50 for modulation of p-gp (unknown origin) transfected in human MDA435/LCC6MDR cells assessed as reversal of paclitaxel resistance. To be noted: read-out: Ratio IC50/EC50. Type of series: cell-based. The essentials:
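Therapeutic index = L929 cytotoxicity IC50 (10 000 cells, 3-day MTS) divided by EC50 for reversing paclitaxel resistance in LCC6MDR (5-day MTS co-incubation with modulator series). N = 2–5 experiments.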

Series [5] deals with T2, Broad substrate specificity ATP-binding cassette transporter ABCG2 (Homo sapiens, UniProt Q9UNQ0).
T2 sequence (Q9UNQ0 whole entry): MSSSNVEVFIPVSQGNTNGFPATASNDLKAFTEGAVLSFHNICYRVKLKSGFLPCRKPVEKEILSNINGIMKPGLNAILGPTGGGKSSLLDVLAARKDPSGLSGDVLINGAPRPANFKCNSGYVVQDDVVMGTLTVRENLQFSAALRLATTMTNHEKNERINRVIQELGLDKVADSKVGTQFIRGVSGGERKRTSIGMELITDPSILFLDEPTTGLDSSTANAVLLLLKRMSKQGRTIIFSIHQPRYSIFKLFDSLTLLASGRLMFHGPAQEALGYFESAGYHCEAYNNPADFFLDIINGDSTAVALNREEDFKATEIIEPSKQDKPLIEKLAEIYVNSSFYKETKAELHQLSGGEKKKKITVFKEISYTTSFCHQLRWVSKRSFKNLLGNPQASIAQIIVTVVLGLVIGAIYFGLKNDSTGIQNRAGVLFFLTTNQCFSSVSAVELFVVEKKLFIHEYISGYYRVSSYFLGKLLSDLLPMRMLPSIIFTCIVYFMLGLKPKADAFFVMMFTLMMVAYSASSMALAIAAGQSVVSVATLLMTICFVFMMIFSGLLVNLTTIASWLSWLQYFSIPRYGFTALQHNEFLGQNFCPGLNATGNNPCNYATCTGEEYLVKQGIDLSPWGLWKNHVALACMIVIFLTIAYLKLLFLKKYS
The series can be described thus: Modulation of BCRP (unknown origin) transfected in human HEK293/R2 cells assessed as potentiation of topotecan-induced cytotoxicity at 1 uM after 5 days by MTS assay relative to untreated control. Type of series: cell-based. To be noted: hek293/r2, 120 h. Summed up: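 4500 HEK293/R2 or HEK293/pcDNA3.1 cells per well co-incubated with topotecan with or without 1 μM modulator for 5 days at 37 °C. Readout was MTS/PMS absorbance at 490 nm after 2 h. RF = IC50 without modulator divided by IC50 with modulator. N = 2–4 experiments.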

Another series deals with L929. The experiment in a line: Cytotoxicity against mouse L929 cells assessed as growth inhibition after 3 days by MTS assay. Type of series: cell-based. To be noted: L929, 72 h. Summed up:
as §1

The target in series [6] is T1, ATP-dependent translocase ABCB1. The experiment in a line: Inhibition of p-gp (unknown origin) transfected in human MDA435/LCC6MDR cells assessed as reversal of doxorubicin drug resistance relative to control. The class given is cell-based.
Another series concerns MDA-435/LCC6. The experiment in a line: Induction of doxorubicin accumulation in human MDA435/LCC6 cells at 1 uM after 150 mins by spectrofluorometric analysis. The class given is functional, cell-based. The essentials:
(§2)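 1 × 10^6 LCC6 or LCC6MDR cells incubated with 20 μM doxorubicin plus 1 μM analogue at 37 °C for 150 min; 0.1% DMSO served as negative control. Cells were washed with cold PBS and lysed in 0.75 M HCl/0.2% Triton X-100 in 2-propanol. Supernatant DOX fluorescence was read at ex 460/em 610 nm. N = 3–5 experiments; Student's t test.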

The target of series [7] is T1, ATP-dependent translocase ABCB1. The experiment in a line: Modulation of p-gp (unknown origin) transfected in human MDA435/LCC6MDR cells assessed as induction of doxorubicin accumulation at 1 uM after 150 mins by spectrofluorometric analysis relative to control. The class given is cell-based. To be noted: 2.5 h. Summed up: as §2
Series [8] can be described thus: Cytotoxicity against human MDA435/LCC6MDR cells assessed as growth inhibition after 3 days by MTS assay. To be noted: 72 h. Type of series: functional, cell-based. The essentials: as §1
The species named for series [9] is Homo sapiens. The series can be described thus: Ratio of compound activity to verapamil activity for modulation of p-gp (unknown origin) transfected in human MDA435/LCC6MDR cells assessed as potentiation of paclitaxel-induced cytotoxicity. Type of series: cell-based.
Series [10] can be described thus: Drug uptake in human MDA435/LCC6 cells at 20 to 200 uM after 150 mins by reverse phase-HPLC analysis. Type of series: ADME, cell-based. To be noted: mda-435/lcc6, 2.5 h. Summed up: (§3)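 3 × 10^6 LCC6 or LCC6MDR cells incubated with 20 or 200 μM analogue at 37 °C for 150 min. Cells were then pelleted, washed with cold PBS pH 7.4, lysed in 100% methanol by vortexing for 5 min and spun. The supernatant was analysed by reversed-phase C18 HPLC with UV-vis detection. N = 2 independent experiments.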

Series [11] concerns the target T1, ATP-dependent translocase ABCB1. The experiment in a line: Modulation of p-gp (unknown origin) transfected in human MDA435/LCC6MDR cells assessed as increase in intracellular drug accumulation at 20 to 200 uM after 150 mins by reverse phase-HPLC analysis. Type of series: cell-based. To be noted: 2.5 h. Summed up: as §3

Active and inactive are the calls of the source. The calls are words filed in the database; no cut-off is given here. Bounds are passed on as bounds.

Broadly, the IC50 is the point on the concentration scale where inhibition reaches its midpoint.

On to `C=CCOc1cc(CN2C(=O)C(c3ccc(OC)c(OC)c3)=C(c3ccc(OC)c(OC)c3)C2=O)cc(OCC=C)c1OCC=C`, for which the “fold change (FC)” value in series [1] is 3.8.

Turning to `COc1ccc(C2=C(c3ccc(OC)c(OC)c3)C(=O)N(CCn3cnc4c(N)ncnc43)C2=O)cc1OC`, the “fold change (FC)” value in [1] is 1.7.

In the case of `COc1ccc(C2=C(c3cc(OC)c(OC)c(OC)c3)C(=O)N(Cc3cc(OC)c(OC)c(OC)c3)C2=O)cc1OC`, the “fold change (FC)” value in [1] came to 7.4.

In the case of `COc1ccc(C2=C(c3cc(OC)c(OC)c(OC)c3)C(=O)N(c3cc(OC)c(OC)c(OC)c3)C2=O)cc1OC`, in [1], the “fold change (FC)” value was 1.5.

Take `COc1ccc(C2=C(c3ccc(OC)c(OC)c3)C(=O)N(CC(=O)O)C2=O)cc1OC`: the “fold change (FC)” value in series [1] amounted to 0.9.

On to `COc1ccc(C2=C(c3cc(OC)c(OC)c(OC)c3)C(=O)N(CC(=O)c3ccc(OCc4ccccc4)c(OC)c3)C2=O)cc1OC`, for which the Ratio EC50 in the series listed under Homo sapiens [2] was 4.1. In addition, the “fold change (FC)” value was found to be 1.2 in series [3]; 42.7 in series [1]; 8.2 in series [5]; 5.6 in [6]; 2.3 in series [7]. Further, the IC50 (in [4]; in the series on L929; in series [8]) was above 100 µM in each case. Further, in the series on P-gp (unknown origin), the selectivity ratio is above 909. Also, the outcome in the series on MDA-435/LCC6 was inactive.

As to `COc1ccc(CCN2C(=O)C(c3ccc(OC)c(OC)c3)=C(c3cc(OC)c(OC)c(OC)c3)C2=O)cc1OC`, the “fold change (FC)” value in series [1] is on record as 4.6.

Turning to `COc1ccc(C(=O)CN2C(=O)C(c3ccc(OC)c(OC)c3)=C(c3cc(OC)c(OC)c(OC)c3)C2=O)cc1OC`, in series [1], the “fold change (FC)” value came to 5.1.

Consider `COc1cc(C(=O)CN2C(=O)C(c3cc(OC)c(OC)c(OC)c3)=C(c3cc(OC)c(OC)c(OC)c3)C2=O)cc(OC)c1OC`, for which the “fold change (FC)” value in series [1] was found to be 1.8.

For the compound `COc1ccc(CN2C(=O)C(c3ccc(OC)c(OC)c3)=C(c3cc(OC)c(OC)c(OC)c3)C2=O)cc1`, in series [1], the “fold change (FC)” value was determined as 18. Besides, the Ratio in the series listed under Homo sapiens [9] came out at 4.

`COc1ccc(C(=O)CN2C(=O)C(c3ccc(OC)c(OC)c3)=C(c3cc(OC)c(OC)c(OC)c3)C2=O)cc1`: the “fold change (FC)” value in series [1] is 7.2.

On to `CCOc1cc(CN2C(=O)C(c3ccc(OC)c(OC)c3)=C(c3ccc(OC)c(OC)c3)C2=O)cc(OCC)c1OCC`, for which the “fold change (FC)” value in series [1] is given as 1.9.

On to `COc1ccc(C2=C(c3cc(OC)c(OC)c(OC)c3)C(=O)N(CC(=O)c3cc(OC)c(OC)c(OC)c3)C2=O)cc1OC`, for which the “fold change (FC)” value in series [1] was determined as 3.8.

For `COc1ccc(C2=C(c3ccc(OC)c(OC)c3)C(=O)N(CCn3cnc4c(=O)n(C)c(=O)n(C)c43)C2=O)cc1OC`, the “fold change (FC)” value in series [1] came out at 1.2.

Consider `COc1ccc(C2=C(c3ccc(OC)c(OC)c3)C(=O)N(Cc3cc(OC(C)C)c(OC(C)C)c(OC(C)C)c3)C2=O)cc1OC`, for which the “fold change (FC)” value in series [1] was found to be 8.5.

`COc1ccc(CCN2C(=O)C(c3ccc(OC)c(OC)c3)=C(c3cc(OC)c(OC)c(OC)c3)C2=O)cc1`: in series [1], the “fold change (FC)” value stood at 12.7.

In the case of `COc1ccc(CN2C(=O)C(c3ccc(OC)c(OC)c3)=C(c3cc(OC)c(OC)c(OC)c3)C2=O)cc1OC`, in series [1], the “fold change (FC)” value was 13.2.

In the case of `C=CCOc1cc(CN2C(=O)C(c3ccc(OC)c(OC)c3)=C(c3cc(OC)c(OC)c(OC)c3)C2=O)cc(OCC=C)c1OCC=C`, the “fold change (FC)” value in series [1] worked out at 6.8.

Turning to `COc1ccc(CCN(C)CCCC(C#N)(c2ccc(OC)c(OC)c2)C(C)C)cc1OC` (stereo not given), the result with MDA-435/LCC6 was inactive.

As to `COc1ccc(C2=C(c3ccc(OC)c(OC)c3)C(=O)N(CC(=O)OC(C)(C)C)C2=O)cc1OC`, the “fold change (FC)” value in series [1] is on record as 3.3.

Turning to `COc1ccc(C2=C(c3ccc(OC)c(OC)c3)C(=O)N(CC(=O)c3cc(OC)c(OC)c(OC)c3)C2=O)cc1OC`, the “fold change (FC)” value in series [1] came to 9.3.

With `COc1ccc(C(=O)CN2C(=O)C(c3cc(OC)c(OC)c(OC)c3)=C(c3cc(OC)c(OC)c(OC)c3)C2=O)cc1`, the “fold change (FC)” value in series [1] is given as 4.9.

For `COc1ccc(C2=C(c3ccc(OC)c(OC)c3)C(=O)N(CC(=O)c3ccc(OCc4ccccc4)cc3)C2=O)cc1OC`, in [1], the “fold change (FC)” value is 10.4.

With `COc1ccc(C2=C(c3ccc(OC)c(OC)c3)C(=O)N(CC(=O)c3ccc(OCc4ccccc4)c(OC)c3)C2=O)cc1OC`, the Ratio EC50 in the series listed under Homo sapiens [2] is 4.8. The “fold change (FC)” value in series [3] is recorded as 1.1; in [1], 42.7; in series [5], 6.9; in [6], 5.6; in series [7], 2.2. In addition, the IC50 (in [4]; with L929; in [8]) was above 100 µM throughout. Besides, the selectivity ratio in the series with P-gp (unknown origin) is above 1070. Further, the Drug uptake result in [10] was “Active”. In addition, in [11], the result was Active. Also, the outcome with MDA-435/LCC6 was inactive.

`COc1ccc(C2=C(c3cc(OC)c(OC)c(OC)c3)C(=O)N(CC(=O)c3ccc(OCc4ccccc4)cc3)C2=O)cc1OC`: the “fold change (FC)” value in series [1] is 16.8.

As to `COc1ccc(C(=O)CN2C(=O)C(c3cc(OC)c(OC)c(OC)c3)=C(c3cc(OC)c(OC)c(OC)c3)C2=O)cc1OC`, the “fold change (FC)” value in [1] is listed as 3.3.

For `CCOC(=O)CN1C(=O)C(c2ccc(OC)c(OC)c2)=C(c2ccc(OC)c(OC)c2)C1=O`, in [1], the “fold change (FC)” value is 7.

The record behind these values is ChEMBL document CHEMBL3102720, “Structure-activity relationship study of permethyl ningalin B analogues as P-glycoprotein chemosensitizers” (J Med Chem, 2013).
